From PMC7938327 (Journal of medicinal chemistry, 2017)
Entries after “also recorded” stand apart in the source; their conditions may differ.

How the values were obtained:
[1] = tested on: 4T1 breast cancer cell line; experiment: Chemoresistance of 4T1 cells to paclitaxel; format: cell-based, mouse; details: for LD50 to PT with ATX inhibitor pretreatment: 24 h pretreatment with 3 μM compound, then PT 48 h
[2] = tested on: A2058 human melanoma cells; experiment: ATX-mediated in vitro invasion assay; format: cell-based; details: exogenous LPC and recombinant ATX; for inhibition of A2058 cell invasion, screen at 10 μM: compared with 30; for inhibition of A2058 cell invasion (in words): dose–response
human recombinant ATX [3] = molecular target: T1, human recombinant ATX (Homo sapiens, UniProt Q13822); experiment: ATX lysophospholipase D activity, FS-3 hydrolysis; format: biochemical; details: FS-3 0 to 10 μM, inhibitor 0, 0.5 × IC50 or 2 × IC50; best global fit
[4] = molecular target: T2, purified recombinant ENPP6 (Homo sapiens, UniProt Q6UWR7); experiment: ENPP6 inhibition, pNPPC hydrolysis; format: biochemical; details: 10 μM pNPPC, 10 nM ENPP6, compound 0 to 10 μM; data not shown
T2 sequence (Q6UWR7 23-440): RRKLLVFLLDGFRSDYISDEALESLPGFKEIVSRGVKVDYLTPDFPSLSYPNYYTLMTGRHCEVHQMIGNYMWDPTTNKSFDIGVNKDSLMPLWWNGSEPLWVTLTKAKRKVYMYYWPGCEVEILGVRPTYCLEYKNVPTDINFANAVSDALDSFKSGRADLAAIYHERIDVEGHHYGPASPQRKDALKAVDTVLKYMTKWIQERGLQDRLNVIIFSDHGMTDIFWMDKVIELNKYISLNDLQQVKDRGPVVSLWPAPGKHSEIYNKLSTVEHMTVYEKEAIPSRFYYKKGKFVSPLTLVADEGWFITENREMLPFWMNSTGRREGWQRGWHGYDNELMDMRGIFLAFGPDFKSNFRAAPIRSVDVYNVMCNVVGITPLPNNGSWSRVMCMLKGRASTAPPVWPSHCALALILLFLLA
How it was run: (§1)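 Purified recombinant enzyme (0 or 10 nM) was incubated with 10 μM pNPPC and 0–10 μM test compound in triplicate wells. Buffers were 100 mM Tris, 500 mM NaCl, 0.05% Triton, pH 9.0 for ENPP6, and 50 mM Tris, 150 mM NaCl, 10 mM taurocholate, pH 8.5 for ENPP7. Absorbance at 405 nm was read every 2 min for 1 h.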

[5] = In vitro stability in 4T1 cell culture by LC-MS; format: in vitro ADME, mouse; details: 40 h of exposure to 4T1 cells
LPA1 = LPA1 (Homo sapiens, UniProt Q92633); experiment: LPA-mediated Ca2+ mobilization, LPA1 RH7777 cells; format: cell-based; details: for antagonist activity at LPA1 (in words): LPA1-elicited Ca2+ responses
Sequence of LPA1 (Q92633 whole entry, species assumed): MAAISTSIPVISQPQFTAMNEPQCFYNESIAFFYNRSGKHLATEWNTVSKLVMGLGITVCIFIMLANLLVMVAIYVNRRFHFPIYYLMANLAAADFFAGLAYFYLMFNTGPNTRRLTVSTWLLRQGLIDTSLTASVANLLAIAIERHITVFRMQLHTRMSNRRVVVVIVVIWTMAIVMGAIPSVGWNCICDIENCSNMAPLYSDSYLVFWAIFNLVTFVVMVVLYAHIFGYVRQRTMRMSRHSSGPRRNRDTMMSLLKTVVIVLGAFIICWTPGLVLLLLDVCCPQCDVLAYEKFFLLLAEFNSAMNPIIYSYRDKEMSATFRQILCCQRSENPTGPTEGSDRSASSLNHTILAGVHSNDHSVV
How it was run: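 Rat hepatoma RH7777 cells stably expressing LPA1 were seeded at 5 × 10^4 per well on poly-L-lysine, left overnight, then serum-deprived 4 h in HEPES-Krebs buffer pH 7.4. Cells were loaded 30 min with 4.5 μg/mL Fura-2AM plus 0.45% Pluronic F-127. […] The 340/510 and 380/510 nm ratio was read every 3.42 s for 70 s, normalized to LPA Emax, and fitted by variable-slope regression for IC50.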

human recombinant ATX [6] = molecular target: T1, human recombinant ATX; experiment: ATX nucleotide pyrophosphatase activity, pNP-TMP hydrolysis; format: biochemical; details: 1 mM pNP-TMP, 4 nM ATX, compound 0 to 1 μM
How it was run: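 Human recombinant FLAG-tagged ATX was expressed in Sf9 insect cells and purified on anti-FLAG resin. Absorbance at 405 nm was read every 2 min for 1 h.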

[7] = molecular target: T3, purified recombinant ENPP7 (Homo sapiens, UniProt Q6UWV6); experiment: ENPP7 inhibition, pNPPC hydrolysis; format: biochemical; details: 10 μM pNPPC, 10 nM ENPP7, compound 0 to 10 μM; data not shown
T3 sequence (Q6UWV6 22-458): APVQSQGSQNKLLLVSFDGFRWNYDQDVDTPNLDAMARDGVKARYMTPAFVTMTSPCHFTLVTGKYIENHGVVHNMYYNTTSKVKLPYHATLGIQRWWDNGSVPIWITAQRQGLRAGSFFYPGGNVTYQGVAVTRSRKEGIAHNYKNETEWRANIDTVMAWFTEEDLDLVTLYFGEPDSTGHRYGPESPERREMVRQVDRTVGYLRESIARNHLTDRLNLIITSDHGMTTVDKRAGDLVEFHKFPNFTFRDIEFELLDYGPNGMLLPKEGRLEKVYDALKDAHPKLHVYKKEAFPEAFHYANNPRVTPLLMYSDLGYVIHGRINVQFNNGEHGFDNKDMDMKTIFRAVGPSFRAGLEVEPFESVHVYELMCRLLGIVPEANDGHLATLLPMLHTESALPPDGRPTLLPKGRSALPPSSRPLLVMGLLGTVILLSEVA
How it was run: as §1

LPA3 = molecular target: T4, LPA3 (Homo sapiens, UniProt Q9UBY5); experiment: LPA-mediated Ca2+ mobilization, LPA3 RH7777 cells; format: cell-based; details: RH7777, read-out: LPA3 Emax
T4 sequence (Q9UBY5 1-353): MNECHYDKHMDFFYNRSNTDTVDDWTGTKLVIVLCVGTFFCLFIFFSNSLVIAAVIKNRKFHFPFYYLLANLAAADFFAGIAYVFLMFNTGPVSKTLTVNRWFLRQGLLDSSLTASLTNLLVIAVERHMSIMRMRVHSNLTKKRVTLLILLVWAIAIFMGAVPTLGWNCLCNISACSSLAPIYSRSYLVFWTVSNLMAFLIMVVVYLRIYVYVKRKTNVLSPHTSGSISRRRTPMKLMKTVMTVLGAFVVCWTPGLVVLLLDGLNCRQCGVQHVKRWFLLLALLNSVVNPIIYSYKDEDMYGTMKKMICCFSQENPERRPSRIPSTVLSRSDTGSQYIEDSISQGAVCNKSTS

LPA5 = LPA5 (Homo sapiens, UniProt Q9H1C0); experiment: LPA-mediated Ca2+ mobilization, LPA5 B103 cells; format: cell-based; details: LPA 18:1 alone; normalized to percentage of LPA 18:1 Emax
Sequence of LPA5 (Q9H1C0 whole entry, species assumed): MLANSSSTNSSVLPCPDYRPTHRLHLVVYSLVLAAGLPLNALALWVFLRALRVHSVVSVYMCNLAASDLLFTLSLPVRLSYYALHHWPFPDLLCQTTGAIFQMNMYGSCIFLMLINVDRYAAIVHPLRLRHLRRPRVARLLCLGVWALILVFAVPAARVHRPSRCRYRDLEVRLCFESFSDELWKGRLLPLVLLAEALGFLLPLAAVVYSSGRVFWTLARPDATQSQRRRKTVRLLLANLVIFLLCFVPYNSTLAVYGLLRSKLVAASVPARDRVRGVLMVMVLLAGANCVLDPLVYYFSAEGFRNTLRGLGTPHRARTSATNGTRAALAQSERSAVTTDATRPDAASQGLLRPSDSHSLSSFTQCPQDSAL

LPA2 = LPA2 (Homo sapiens, UniProt Q9HBW0); experiment: LPA-mediated Ca2+ mobilization, LPA2 MEF cells; format: cell-based; details: read-out: LPA2 Emax
Sequence of LPA2 (Q9HBW0 whole entry, species assumed): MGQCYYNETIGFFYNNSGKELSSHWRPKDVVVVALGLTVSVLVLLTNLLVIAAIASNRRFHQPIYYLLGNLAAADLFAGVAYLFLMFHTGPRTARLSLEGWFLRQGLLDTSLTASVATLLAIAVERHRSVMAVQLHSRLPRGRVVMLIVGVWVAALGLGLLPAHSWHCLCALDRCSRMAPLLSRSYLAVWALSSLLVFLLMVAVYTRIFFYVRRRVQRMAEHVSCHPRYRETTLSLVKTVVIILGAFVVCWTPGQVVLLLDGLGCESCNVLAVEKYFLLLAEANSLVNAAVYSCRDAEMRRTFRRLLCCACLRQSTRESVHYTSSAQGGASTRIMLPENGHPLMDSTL

LPA4 = LPA4 (Homo sapiens, UniProt Q99677); experiment: LPA-mediated Ca2+ mobilization, LPA4 CHO cells; format: cell-based; details: read-out: LPA4 Emax
Sequence of LPA4 (Q99677 whole entry, species assumed): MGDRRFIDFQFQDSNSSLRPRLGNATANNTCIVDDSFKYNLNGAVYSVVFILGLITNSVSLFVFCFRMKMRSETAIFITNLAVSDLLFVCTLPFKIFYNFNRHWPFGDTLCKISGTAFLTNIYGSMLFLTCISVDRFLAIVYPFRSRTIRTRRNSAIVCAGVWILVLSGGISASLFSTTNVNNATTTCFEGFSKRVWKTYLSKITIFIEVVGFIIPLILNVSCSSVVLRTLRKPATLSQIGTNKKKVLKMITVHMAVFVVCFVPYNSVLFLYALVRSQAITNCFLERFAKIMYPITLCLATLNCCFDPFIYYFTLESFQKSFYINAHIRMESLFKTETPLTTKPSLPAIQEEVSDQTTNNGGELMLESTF

[8] = tested on: 4T1-TaxR cancer stem-like cells (mammospheres); experiment: 4T1-TaxR mammosphere viability with paclitaxel; format: cell-based, mouse

Emax (LPA1; RH7777, read-out: LPA1 Emax) [%] | Emax (LPA3) [%] | LPA5 μEmax (LPA5) | Emax (LPA2) [%] | Emax (LPA4) [%] | SMILES | PT LD50 for reducing cell growth by 50%, applied alone ([1]; PT 48 h, no ATX inhibitor) [nM] | inhibition of A2058 cell invasion, screen at 10 μM [2] | inhibition of A2058 cell invasion (in words) [2] | mechanism (human recombinant ATX [3]) | inhibitory activity for ENPP6 [4] | LD50 to PT with ATX inhibitor pretreatment [1] [nM] | in vitro stability (in words) [5] | antagonist activity at LPA1 (in words) (LPA1) | pNP-TMP inhibition (human recombinant ATX [6]) | inhibitory activity for ENPP7 [7] | resensitization of cancer stem-like cells to PT (in words) ([8]; 4T1-TaxR cells) | further reduction of cell viability compared to PT alone ([8]; 4T1-TaxR mammospheres, PT 100 nM, compound 5 μM, 3 days)
– | – | – | – | – | CC(=O)O[C@H]1C(=O)[C@@]2(C)[C@H]([C@H](OC(=O)c3ccccc3)[C@]3(O)C[C@H](OC(=O)[C@H](O)[C@@H](NC(=O)c4ccccc4)c4ccccc4)C(C)=C1C3(C)C)[C@]1(OC(C)=O)CO[C@@H]1C[C@@H]2O [PT, paclitaxel, reference compound] | 202 | – | – | – | – | – | – | – | – | – | – | –
– | – | – | – | – | O=C(Nc1cc(F)c(Cl)c(F)c1)c1cc(S(=O)(=O)N2CCOCC2)c(Cl)cc1Cl [Compound 3f, 2,4-Dichloro-N-(4-chloro-3,5-difluorophenyl)-5-(morpholinosulfonyl)benzamide] | – | as effective as 30 | dose dependently decreased A2058 cell invasion | competitive | lack inhibitory action | 66 | significant stability | weak antagonist action; also recorded: exhibited antagonist activity; also recorded: effective in antagonizing LPA1-elicited Ca^2+ responses | none | lack inhibitory action | – | –
100 | 100 | 100.00 ± 0.00 | 100 | 100 | CCCCCCCC/C=C\CCCCCCCC(=O)OCC(O)COP(=O)(O)O (centres unmarked) [LPA 18:1] | – | – | – | – | – | – | – | – | – | – | – | –
– | – | – | – | – | O=C(Nc1cc(F)c(F)c(F)c1)c1cc(S(=O)(=O)N2CCOCC2)c(Cl)cc1Cl [Compound 3b, 2,4-Dichloro-5-(morpholinosulfonyl)-N-(3,4,5-trifluorophenyl)-benzamide] | – | as effective as 30 | inhibit ATX-dependent invasion; also recorded: dose dependently decreased A2058 cell invasion | competitive | lack inhibitory action | 127 | significant stability | weak antagonist action; also recorded: exhibited antagonist activity; also recorded: effective in antagonizing LPA1-elicited Ca^2+ responses | sparing effects on hydrolysis of the nucleotide substrate pNP-TMP and none | lack inhibitory action | potently reduced in vitro chemotherapeutic resistance; also recorded: effectively resensitized | 25–30%
